Series [1] in a line: Toxicity in rat assessed as mild to moderate hyperglycemia at 2 to 20 mg/kg,po QD consecutive for 14 days followed by 2 weeks recovery period. The class given is organism-based. The note with it: in vivo, 336 h, dose 2-20 mg/kg, time 14 day. Put shortly: (§1)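 Oral suspension given once daily for 14 consecutive days (rat 2, 6, 20 mg/kg; dog 2, 4, 6 mg/kg) in dose range-finding and GLP repeat-dose studies, GLP arms with an added 2-week recovery period; histopathology and clinical pathology findings recorded.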

A short description of series [2]: Toxicity in dog assessed as GI mucosal erosion at 2 to 6 mg/kg,po QD consecutive for 14 days followed by 2 weeks recovery period. To be noted: in vivo, 336 h, dose 2-6 mg/kg, time 14 day. The class given is organism-based, Canis lupus familiaris. Put shortly: as §1
Series [3] is described as follows: Half life in rat plasma at 1 mg/kg,iv. In kind it is ADME, organism-based.
The nature of series [4]: Toxicity against BALB/c mouse plasma xenografted with human MV4-11 cells assessed as body weight loss at 30 mg/kg,po QD for 28 days. In kind it is organism-based. To be noted: in vivo, 672 h, time 28 day. In outline: (§2)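 Body weight change (%) followed in MV-4-11 AML mouse xenograft during 28 days of oral single-agent dosing (30 mg/kg once or twice daily, 60 mg/kg once daily), vehicle PO BID as control.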
A general note: A xenograft is tissue or cells of one species grown in another, often human tumour cells in immunodeficient mice.

The nature of series [5]: Clearance in rat assessed as liver blood flow at 1 mg/kg,iv. The class given is ADME, organism-based. The note with it: in vivo.
Series [6] can be described thus: Total clearance in dog at 0.5 mg/kg,iv. To be noted: in vivo. In kind it is ADME, organism-based, Canis lupus familiaris.
A short description of series [7]: AUC (0 to infinity) in dog at 2.5 mg/kg,po. The class given is ADME, organism-based, Canis lupus familiaris. Details: dose 2.5 mg/kg, route po. To be noted: in vivo.
The nature of series [8]: Toxicity in dog assessed as hypocellularity of bone marrow with associated anemia and thrombocytopenia at 2 to 6 mg/kg,po QD consecutive for 14 days followed by 2 weeks recovery period. The class given is organism-based, Canis lupus familiaris. To be noted: in vivo, 336 h, dose 2-6 mg/kg, time 14 day. Put shortly: as §1
Series [9] concerns MV4-11. The experiment in a line: In vivo inhibition of BRD4 in human MV4-11 cells xenografted in BALB/c mouse assessed as reduction in cellular MYC mRNA expression level in plasma at 15 mg/kg,sc BID and measured for 8 to 12 hrs by PCR anlaysis. In kind it is functional, organism-based. To be noted: time 8-12 hrs. In outline: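 Pharmacodynamic study in MV-4-11 AML mouse xenograft. Dosing was 15 mg/kg subcutaneous twice daily. At 4, 8 and 12 h after the second dose, MYC mRNA was measured against vehicle, and compound levels were measured in plasma and tumor. Free plasma concentration was estimated alongside total levels.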

Series [10] can be described thus: Toxicity in rat assessed as degeneration of testicular seminiferous epithelium at 2 to 20 mg/kg,po QD consecutive for 14 days followed by 2 weeks recovery period. In kind it is organism-based. The note with it: in vivo, 336 h, dose 2-20 mg/kg, time 14 day. In outline: as §1
A short description of series [11]: Cmax in rat at 5 mg/kg,po. The class given is ADME, organism-based. Details: dose 5 mg/kg, route po. The note with it: in vivo.
A short description of series [12]: Cmax in mouse at 30 mg/kg,po. The class given is ADME, organism-based. On the set-up: dose 30 mg/kg, route po. The note with it: in vivo.
In series [13] the target is T1, Bromodomain-containing protein 9 (Homo sapiens, UniProt Q9H8M2).
T1 sequence (Q9H8M2 whole entry): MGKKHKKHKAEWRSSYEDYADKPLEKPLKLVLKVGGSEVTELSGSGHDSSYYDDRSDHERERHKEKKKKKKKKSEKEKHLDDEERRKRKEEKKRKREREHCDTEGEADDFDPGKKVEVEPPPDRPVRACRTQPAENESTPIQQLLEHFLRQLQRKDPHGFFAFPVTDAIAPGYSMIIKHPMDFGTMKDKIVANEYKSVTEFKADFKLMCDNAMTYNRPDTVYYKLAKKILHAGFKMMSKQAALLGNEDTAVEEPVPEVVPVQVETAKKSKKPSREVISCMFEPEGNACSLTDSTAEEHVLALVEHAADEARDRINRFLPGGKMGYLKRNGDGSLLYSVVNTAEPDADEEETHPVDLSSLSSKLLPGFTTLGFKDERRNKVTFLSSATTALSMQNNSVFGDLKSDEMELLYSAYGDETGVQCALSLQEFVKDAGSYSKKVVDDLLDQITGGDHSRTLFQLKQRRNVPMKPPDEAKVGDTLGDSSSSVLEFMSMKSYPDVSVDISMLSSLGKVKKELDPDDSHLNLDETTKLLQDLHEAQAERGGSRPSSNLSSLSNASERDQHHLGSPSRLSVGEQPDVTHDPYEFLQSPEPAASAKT
The experiment in a line: Binding affinity to BRD9 bromodomain (unknown origin) incubated for 60 mins by TR-FRET assay. Background: Time-resolved FRET reads energy transfer from a long-lived donor to a nearby acceptor.

A short description of series [14]: Unbound AUC in mouse at 10 mg/kg,sc. In kind it is ADME, organism-based. The note with it: in vivo.
Series [15] is described as follows: Toxicity against BALB/c mouse plasma xenografted with human MV4-11 cells assessed as body weight loss at 60 mg/kg,po QD for 28 days. The class given is organism-based. To be noted: in vivo, 672 h, time 28 day. In outline: as §2
Series [16] in a line: Half life in dog plasma at 0.5 mg/kg,iv. In kind it is ADME, organism-based, Canis lupus familiaris.
In series [17] the target is T2, Peregrin (Homo sapiens, UniProt P55201).
T2 sequence (P55201 whole entry): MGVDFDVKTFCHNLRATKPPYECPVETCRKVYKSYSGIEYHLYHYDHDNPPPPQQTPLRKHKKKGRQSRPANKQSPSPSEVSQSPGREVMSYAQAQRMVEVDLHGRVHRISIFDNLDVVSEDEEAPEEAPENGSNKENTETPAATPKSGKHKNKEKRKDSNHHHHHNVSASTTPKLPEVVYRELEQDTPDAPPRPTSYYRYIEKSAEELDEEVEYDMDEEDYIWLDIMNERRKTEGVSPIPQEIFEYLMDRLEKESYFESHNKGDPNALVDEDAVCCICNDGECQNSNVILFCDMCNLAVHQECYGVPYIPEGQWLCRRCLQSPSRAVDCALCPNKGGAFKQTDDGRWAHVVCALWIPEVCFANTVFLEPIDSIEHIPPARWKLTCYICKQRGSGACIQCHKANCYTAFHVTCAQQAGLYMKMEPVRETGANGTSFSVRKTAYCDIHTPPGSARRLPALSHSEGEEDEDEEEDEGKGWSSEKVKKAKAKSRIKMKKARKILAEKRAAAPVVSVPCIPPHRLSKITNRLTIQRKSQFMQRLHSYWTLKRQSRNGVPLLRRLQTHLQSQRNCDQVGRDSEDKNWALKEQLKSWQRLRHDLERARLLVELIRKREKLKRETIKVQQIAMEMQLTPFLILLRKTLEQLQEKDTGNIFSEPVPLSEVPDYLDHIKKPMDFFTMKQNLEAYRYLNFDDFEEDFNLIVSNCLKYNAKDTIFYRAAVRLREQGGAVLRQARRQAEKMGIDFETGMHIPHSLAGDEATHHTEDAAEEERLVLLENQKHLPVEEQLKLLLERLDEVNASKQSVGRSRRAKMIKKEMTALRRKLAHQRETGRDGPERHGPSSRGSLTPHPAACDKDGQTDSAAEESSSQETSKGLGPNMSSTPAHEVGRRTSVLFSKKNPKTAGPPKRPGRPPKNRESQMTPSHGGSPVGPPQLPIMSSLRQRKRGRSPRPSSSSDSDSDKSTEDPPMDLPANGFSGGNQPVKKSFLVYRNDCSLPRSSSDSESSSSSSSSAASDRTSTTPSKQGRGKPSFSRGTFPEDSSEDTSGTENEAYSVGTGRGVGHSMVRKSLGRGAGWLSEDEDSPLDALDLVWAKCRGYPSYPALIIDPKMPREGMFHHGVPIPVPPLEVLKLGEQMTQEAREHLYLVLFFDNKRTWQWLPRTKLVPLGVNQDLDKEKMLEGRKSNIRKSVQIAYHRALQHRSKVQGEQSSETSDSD
The experiment in a line: Displacement of biotinylated JQ1 from BRPF1 bromodomain (unknown origin) incubated for 20 mins by AlphaLISA assay. (Bead proximity is the source of the signal in Alpha formats.)

Each structure is given as a SMILES string. Calls of active or inactive are those of the source.

One molecule from ChEMBL document CHEMBL5252513, “Identification of a Benzoisoxazoloazepine Inhibitor (CPI-0610) of the Bromodomain and Extra-Terminal (BET) Family as a Candidate for Human Clinical Trials” (J Med Chem, 2016) can be followed below.

The term half-life denotes the time needed for the level to fall by half in the phase considered. A lower half-life goes with fast loss. In general, clearance refers to the rate of elimination divided by the concentration. The low end stands for inefficient removal, the high end for efficient removal. The term AUC(0-inf) denotes the area under the concentration-time curve extrapolated to infinity. A low value points to less exposure. As usually defined, the Cmax is the maximum level reached in the sampled fluid or tissue. Broadly, the IC50 is the midpoint of a concentration-inhibition curve. A low value points to higher potency. On to `Cc1noc2c1-c1ccccc1C(c1ccc(Cl)cc1)=N[C@H]2CC(N)=O` [PELABRESIB], for which the Activity entry in [1] is on record as “Toxic”; in [2], “Toxic”; in series [4], “Non-Toxic”; in [8], “Toxic”; in series [10] it was “Toxic”; in series [15], “Non-Toxic”. The half-life in series [3] was 0.93 h; in series [16] it was 9 h. In [5], the QH worked out at 36%. The same molecule gave a clearance in [6] of 1.83 mL/min/kg. In series [7], this molecule had an AUC(0-inf) of 28 µM·h. Also, the inhibition result in series [9] is “inactive”. For the same molecule, the Cmax in [11] was 1.8 µM; in series [12], 24 µM. The IC50 in [13] is over 80 µM; in [17], over 20 µM. Further, in series [14], the fAUC was determined as 1.5 µM·h.
